This passage reports IC50, Activity and inhibition results from ChEMBL document CHEMBL4382240, “Discovery of novel 2,5-dihydroxyterephthalamide derivatives as multifunctional agents for the treatment of Alzheimer's disease” (Bioorg Med Chem, 2018).

Usually pIC50 stands for the IC50 on a negative log10 scale, so that one unit is a factor of ten. As usually defined, the inhibition is the drop in the measured response relative to a control, in per cent. A lower inhibition goes with a response near the control.

pIC50: −log10 of the molar value.

Test [1] concerns the target T1, Acetylcholinesterase (Rattus norvegicus, UniProt P37136).
T1 sequence (P37136 whole entry): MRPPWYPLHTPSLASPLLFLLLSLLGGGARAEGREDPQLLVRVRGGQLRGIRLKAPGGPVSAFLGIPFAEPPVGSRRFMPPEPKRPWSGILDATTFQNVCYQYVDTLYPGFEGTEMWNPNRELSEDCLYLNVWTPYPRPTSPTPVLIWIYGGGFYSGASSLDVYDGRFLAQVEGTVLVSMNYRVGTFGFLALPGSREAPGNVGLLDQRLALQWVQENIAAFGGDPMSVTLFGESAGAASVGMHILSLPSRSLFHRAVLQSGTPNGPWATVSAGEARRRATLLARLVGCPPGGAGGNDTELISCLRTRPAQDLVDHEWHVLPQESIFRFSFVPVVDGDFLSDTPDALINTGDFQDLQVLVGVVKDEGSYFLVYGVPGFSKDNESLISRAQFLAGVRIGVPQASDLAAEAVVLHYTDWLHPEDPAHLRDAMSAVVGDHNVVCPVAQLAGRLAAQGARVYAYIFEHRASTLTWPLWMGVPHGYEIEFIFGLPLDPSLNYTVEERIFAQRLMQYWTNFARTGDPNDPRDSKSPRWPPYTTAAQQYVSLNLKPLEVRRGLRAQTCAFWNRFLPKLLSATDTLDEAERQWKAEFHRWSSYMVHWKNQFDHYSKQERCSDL
In words: Inhibition of rat cortex AChE using acetylthiocholine iodide as substrate after 15 mins by Ellman's method. On the technique in general: In Ellman's method for cholinesterases, released thiocholine reacts with DTNB.

For test [2], the target named is Butyrylcholinesterase (Rattus norvegicus, UniProt Q9JKC1). The test can be described thus: Inhibition of rat serum BuChE using butyrylthiocholine iodide as substrate after 15 mins by Ellman's method. Type of test: ADME.
Test [3] has as its target Acetylcholinesterase (Electrophorus electricus, UniProt O42275). In words: Inhibition of electric eel AChE using acetylthiocholine iodide as substrate after 15 mins by Ellman's method.
Test [4] can be described thus: Antioxidant activity assessed as trolox equivalent of APPH-induced radical scavenging activity at 5 uM preincubated for 15 mins followed by AAPH addition measured every minute for 90 mins by ORAC fluorescein assay. Type of test: functional. The method, boiled down: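 ORAC-FL in 75 mM phosphate buffer, pH 7.4. Fluorescein (150 nM final) and sample (tested at 1–10 µM) incubated 15 min at 37 °C. AAPH (12 mM final) then added, and fluorescence (ex 485/em 535 nm) read every minute for 90 min. Trolox standard 1–8 µM; result expressed as µM Trolox equivalent per µM compound. Duplicate wells; three independent experiments.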

Test [5] addresses T2, Amyloid-beta precursor protein (Homo sapiens, UniProt P05067). In words: Inhibition of human amyloid beta (1 to 42) self-induced aggregation at 25 uM after 24 hrs by Thioflavin T based fluorometric assay relative to control. Put shortly:
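Aβ1-42 (25 µM final) incubated with compound (25 µM final) in 50 mM phosphate buffer, pH 7.4, for 24 h at 37 °C under a sealing film. ThT (5 µM) in 50 mM glycine-NaOH, pH 8.5, then added and fluorescence measured. Triplicate; mean ± SD of three independent experiments.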

A short description of test [6]: Inhibition of Cu2+ induced human amyloid beta (1 to 42) aggregation at 25 uM after 24 hrs by Thioflavin T based fluorometric assay relative to control. Put shortly: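 Aβ1-42 (25 µM) and Cu2+ (25 µM) in HEPES buffer (20 mM, pH 6.6, 150 mM NaCl), with or without compound (25 µM final), incubated 24 h at 37 °C. ThT (5 µM) in glycine-NaOH, pH 8.5, added and fluorescence read. Triplicate; three independent experiments.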

Test [7] concerns the target T2, Amyloid-beta precursor protein. In words: Inhibition of human amyloid beta (1 to 42) self-induced aggregation after 24 hrs by Thioflavin T based fluorometric assay. The method, boiled down:
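Self-induced Aβ1-42 aggregation (25 µM peptide) in phosphate buffer, pH 7.4, for 24 h at 37 °C with varying compound concentrations. Aggregation read by ThT fluorescence (5 µM ThT, glycine-NaOH pH 8.5).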

Test [8] shares this target. In words: Disaggregation of self-induced preformed fibrils of human amyloid beta (1 to 42) at 25 uM after 24 hrs by Thioflavin T based fluorometric assay relative to control. The method, boiled down: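 Aβ1-42 diluted in HEPES buffer (20 mM, pH 6.6, 150 mM NaCl) and pre-aggregated 24 h at 37 °C. Compound (25 µM) then added for another 24 h at 37 °C on a sealed plate. Remaining fibrils read by ThT fluorescence in glycine-NaOH, pH 8.5. Triplicate; three independent experiments.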

The nature of test [9]: Disaggregation of Cu2+ induced preformed fibrils of human amyloid beta (1 to 42) at 25 uM after 24 hrs by Thioflavin T based fluorometric assay relative to control. Put shortly: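 Aβ1-42 (25 µM) with Cu2+ (25 µM) in HEPES buffer pre-aggregated 24 h at 37 °C. Compound (25 µM) then added for a further 24 h at 37 °C. Fibril content measured by ThT fluorescence (glycine-NaOH, pH 8.5). Triplicate; three independent experiments.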

T2 sequence (P05067 whole entry): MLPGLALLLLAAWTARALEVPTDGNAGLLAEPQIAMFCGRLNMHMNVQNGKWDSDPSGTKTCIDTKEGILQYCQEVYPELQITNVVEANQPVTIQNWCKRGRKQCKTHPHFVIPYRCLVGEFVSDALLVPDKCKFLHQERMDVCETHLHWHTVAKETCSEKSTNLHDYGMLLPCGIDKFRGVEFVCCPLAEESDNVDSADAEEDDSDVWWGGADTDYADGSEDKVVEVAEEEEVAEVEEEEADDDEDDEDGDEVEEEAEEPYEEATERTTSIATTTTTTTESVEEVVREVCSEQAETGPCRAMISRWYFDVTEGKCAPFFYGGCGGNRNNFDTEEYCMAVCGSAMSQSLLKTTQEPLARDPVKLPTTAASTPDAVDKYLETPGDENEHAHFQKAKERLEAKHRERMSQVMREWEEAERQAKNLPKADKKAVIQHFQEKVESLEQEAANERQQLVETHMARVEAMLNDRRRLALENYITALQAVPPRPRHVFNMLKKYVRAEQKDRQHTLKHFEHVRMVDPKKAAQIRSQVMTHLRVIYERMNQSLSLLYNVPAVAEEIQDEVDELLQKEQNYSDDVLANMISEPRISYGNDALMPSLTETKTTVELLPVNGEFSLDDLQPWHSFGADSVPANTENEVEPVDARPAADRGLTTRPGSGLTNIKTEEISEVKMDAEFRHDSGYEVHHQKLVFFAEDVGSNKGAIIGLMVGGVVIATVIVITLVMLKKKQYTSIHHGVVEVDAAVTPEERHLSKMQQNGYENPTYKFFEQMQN
Sequence of Butyrylcholinesterase (Q9JKC1 whole entry): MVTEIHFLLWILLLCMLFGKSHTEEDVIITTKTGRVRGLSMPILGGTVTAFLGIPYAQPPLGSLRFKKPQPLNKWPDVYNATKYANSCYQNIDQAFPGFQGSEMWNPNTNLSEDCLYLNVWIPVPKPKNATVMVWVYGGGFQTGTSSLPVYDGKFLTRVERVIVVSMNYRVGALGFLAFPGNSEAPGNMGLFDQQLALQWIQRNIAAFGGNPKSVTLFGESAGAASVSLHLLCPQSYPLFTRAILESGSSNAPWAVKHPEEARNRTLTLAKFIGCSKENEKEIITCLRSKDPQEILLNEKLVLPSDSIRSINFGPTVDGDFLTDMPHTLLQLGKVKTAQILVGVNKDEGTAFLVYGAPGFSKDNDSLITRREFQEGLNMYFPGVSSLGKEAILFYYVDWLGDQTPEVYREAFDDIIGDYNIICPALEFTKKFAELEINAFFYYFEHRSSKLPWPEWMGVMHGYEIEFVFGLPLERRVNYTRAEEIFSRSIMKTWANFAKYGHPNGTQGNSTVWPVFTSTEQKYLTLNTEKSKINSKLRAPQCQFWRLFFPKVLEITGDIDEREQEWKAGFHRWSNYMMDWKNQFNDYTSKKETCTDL
Sequence of Acetylcholinesterase (Electrophorus electricus, UniProt O42275) (O42275 whole entry): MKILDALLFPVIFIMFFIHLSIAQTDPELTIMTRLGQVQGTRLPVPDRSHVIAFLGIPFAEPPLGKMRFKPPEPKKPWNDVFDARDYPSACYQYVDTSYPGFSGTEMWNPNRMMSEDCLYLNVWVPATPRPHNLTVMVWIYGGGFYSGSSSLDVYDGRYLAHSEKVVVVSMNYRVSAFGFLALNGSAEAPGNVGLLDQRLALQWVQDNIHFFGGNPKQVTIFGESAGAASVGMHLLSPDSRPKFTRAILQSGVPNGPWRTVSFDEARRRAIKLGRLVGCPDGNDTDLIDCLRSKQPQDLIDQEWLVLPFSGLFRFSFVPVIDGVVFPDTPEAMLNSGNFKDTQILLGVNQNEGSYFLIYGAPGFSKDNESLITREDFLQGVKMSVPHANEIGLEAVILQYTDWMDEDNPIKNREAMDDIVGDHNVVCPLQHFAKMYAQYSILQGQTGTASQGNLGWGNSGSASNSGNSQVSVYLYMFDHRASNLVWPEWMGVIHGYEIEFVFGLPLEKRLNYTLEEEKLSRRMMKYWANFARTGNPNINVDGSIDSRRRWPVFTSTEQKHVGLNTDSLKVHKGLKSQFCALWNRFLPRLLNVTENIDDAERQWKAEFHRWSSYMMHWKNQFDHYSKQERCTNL

Regarding `CCN(CCCCNC(=O)c1cc(O)c(C(=O)NCCCCN(CC)Cc2ccccc2N(C)C)cc1O)Cc1ccccc1N(C)C`, the negative logarithm of the IC50 (pIC50) in [1] was 5.38; in test [2], < 4.00; in [3], 4.97; in test [7], 5.43. Moreover, the Activity in [4] stood at 1.16 equiv; in [8], 64.4%; in [9], 83.3%. The inhibition in test [5] came to 99.7%; in [6] it was 69.4%.
On to `O=C(NCCCCN1CCOc2ccccc2C1)c1cc(O)c(C(=O)NCCCCN2CCOc3ccccc3C2)cc1O`, for which the pIC50 is 4.51 in test [1], < 4.00 in test [2], 4.19 in test [3] and 5.26 in test [7]. Also, the Activity in [4] came out at 1.02 equiv; in test [8], 67.4%; in [9], 85.3%. For the same compound, the inhibition in test [5] was 71.6%; in test [6] it was 74%.
Take `CN(CCCNC(=O)c1cc(O)c(C(=O)NCCCN(C)Cc2ccccc2)cc1O)Cc1ccccc1`: the negative-log IC50 (pIC50) was 4.95 in [1], < 4.00 in test [2], 4.85 in [3] and 5.40 in [7]. In addition, the Activity in [4] stood at 1.21 equiv; in test [8], 68.5%; in test [9] it was 71.3%. In addition, the inhibition in test [5] is 85%; in test [6], 81.2%.
`COc1ccccc1CN(C)CCCCCCNC(=O)c1cc(O)c(C(=O)NCCCCCCN(C)Cc2ccccc2OC)cc1O`: the pIC50 is 4.97 in test [1], 4.39 in test [2], 5.21 in [3] and 5.64 in [7]. The Activity in test [4] came to 0.62 equiv; in test [8], 76.3%; in test [9] it was 89.8%. The inhibition in test [5] is 99.7%; in test [6] it was 85.3%.
As to `COc1cc(/C=C/C(=O)CC(=O)/C=C/c2ccc(O)c(OC)c2)ccc1O`, the inhibition in [6] was found to be 66%. Further, the Activity in test [9] worked out at 54.7%.
Turning to `CN(CCCCNC(=O)c1cc(O)c(C(=O)NCCCCN(C)Cc2ccccc2)cc1O)Cc1ccccc1`, the negative-log IC50 (pIC50) in test [1] is 5.28; in [2], < 4.00; in [3] it was 4.90; in test [7], 5.45. The Activity in test [4] was found to be 1.52 equiv; in test [8], 67.7%; in test [9], 77.9%. The inhibition stood at 90% in test [5] and 77.6% in test [6].
In the case of `CCN(CCCNC(=O)c1cc(O)c(C(=O)NCCCN(CC)Cc2ccccc2)cc1O)Cc1ccccc1`, the pIC50 in test [1] was 5.11; in test [2], < 4.00; in test [3] it was 4.57; in test [7], 5.38. The Activity in [4] was determined as 0.95 equiv; in [8], 62.7%; in [9], 70.6%. The inhibition worked out at 81% in test [5] and 57.6% in test [6].
For `CN(CCCCCCNC(=O)c1cc(O)c(C(=O)NCCCCCCN(C)Cc2ccccc2)cc1O)Cc1ccccc1`, the pIC50 in test [1] is 5.25; in [2], 4.38; in [3], 4.88; in test [7] it was 5.63. Moreover, the Activity in test [4] amounted to 1.01 equiv; in [8], 80.9%; in test [9], 89.3%. The inhibition stood at 99.8% in [5] and 89.1% in test [6].
On to `CCN(CCCCNC(=O)c1cc(O)c(C(=O)NCCCCN(CC)Cc2ccc(N(C)C)cc2)cc1O)Cc1ccc(N(C)C)cc1`, for which the pIC50 in [1] is 4.56; in [2], < 4.00; in test [3], 4.32; in [7], 5.50. In addition, the Activity in test [4] is 3.23 equiv; in test [8], 60.4%; in test [9], 84.7%. The values for the inhibition in test [5] and in test [6] were 99.9% and 82.5%, respectively.
In the case of `COc1ccccc1CN(C)CCCNC(=O)c1cc(O)c(C(=O)NCCCN(C)Cc2ccccc2OC)cc1O`, the pIC50 in test [1] is 5.04; in test [2], 4.76; in test [3] it was 4.40; in test [7], 5.44. The Activity in [4] turned out to be 1.37 equiv; in test [8] it was 70.1%; in test [9] it was 73.5%. Also, the inhibition turned out to be 93.5% in test [5] and 70.4% in test [6].
For `CCN(CCCCCCNC(=O)c1cc(O)c(C(=O)NCCCCCCN(CC)Cc2ccccc2)cc1O)Cc1ccccc1`, the negative logarithm of the IC50 (pIC50) was 5.34 in test [1], 4.33 in test [2], 4.64 in test [3] and 5.55 in [7]. Further, the Activity came to 1.27 equiv in test [4], 83.5% in test [8] and 82.3% in test [9]. For the same compound, the figures for the inhibition in test [5] and in [6] were 91.4% and 74.3%, respectively.
As to `CCOC(=O)c1cc(O)c(C(=O)OCC)cc1O`, the pIC50 in test [1], in [2] and in [3] was < 4.00 each time. For the same compound, in test [4], the Activity is 0.96 equiv. Besides, the values for the inhibition in test [5] and in test [6] were 6.5% and 30.7%, respectively.
`CCN(CCCCNC(=O)c1cc(O)c(C(=O)NCCCCN(CC)Cc2ccccc2)cc1O)Cc1ccccc1`: the negative-log IC50 (pIC50) in [1] is 5.39; in test [2], < 4.00; in [3], 4.85; in [7], 5.41. Besides, the figures for the Activity in test [4], in [8] and in [9] were 0.93 equiv, 81.1% and 80%, respectively. Besides, the inhibition turned out to be 88% in [5] and 84.1% in [6].
